Screening results deposited in PubChem BioAssay by Broad Institute.
CFTR F508del cor: F508del CFTR correction, initial screen, CFBE line, single point | CFBE cells, YFP halide quenching; stimulated with forskolin plus potentiator P3; % fluorescence drop versus neutral controls | activity (quench increase), % at 7.58 µM | hit rate 0.36% among 350,000 | AID 720511, 2013;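 active means mean added fluorescence quench of at least 8% versus neutral control, with both replicates also reaching 8%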;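 further: cells transiently co-express mutant CFTR-F508del with the halide-sensitive YFP; corrector assay measuring rescue of mutant channel to the surface after 24 h compound exposure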
FGF22 binding-1: binders of human FGF22 protein, primary screen, FGF22 synaptogenesis inhibitor project, biophysical, thermal shift, single point; Fibroblast growth factor 22 (Homo sapiens), Q9HCT0; recombinant FGF22 thermal shift, SYPRO orange fluorescence; percent of sucrose octasulfate shift, DMSO zero; activity (Tm shift, normalised), % at 9.99 µM; hit rate 1.5% among 340,000;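 active means mean Tm shift, scaled 0 neutral to 100 positive control, at about 1.3% or above, every replicate too, limit read from the data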
Target sequence (Q9HCT0 whole entry, looked up): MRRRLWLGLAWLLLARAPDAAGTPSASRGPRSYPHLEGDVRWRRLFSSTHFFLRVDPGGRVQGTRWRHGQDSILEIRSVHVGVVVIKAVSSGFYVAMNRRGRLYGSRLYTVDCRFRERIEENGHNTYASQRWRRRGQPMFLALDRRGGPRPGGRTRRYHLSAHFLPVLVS
dFosB act: activators of delta FosB homodimer, primary screen, biochemical, fluorescence polarization, TAMRA-CDK5 oligo, single point. AID 493131, 2011. activation, % at 25 µM. purified delta FosB; percent of positive-control signal above neutral wells. Protein FosB (Mus musculus), P13346. hit rate 0.99% among 340,000;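 active means mean activation above about 17%, with every replicate also reaching it, limit read from the data, passing the limit was not always enough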
Target sequence (P13346 whole entry, looked up): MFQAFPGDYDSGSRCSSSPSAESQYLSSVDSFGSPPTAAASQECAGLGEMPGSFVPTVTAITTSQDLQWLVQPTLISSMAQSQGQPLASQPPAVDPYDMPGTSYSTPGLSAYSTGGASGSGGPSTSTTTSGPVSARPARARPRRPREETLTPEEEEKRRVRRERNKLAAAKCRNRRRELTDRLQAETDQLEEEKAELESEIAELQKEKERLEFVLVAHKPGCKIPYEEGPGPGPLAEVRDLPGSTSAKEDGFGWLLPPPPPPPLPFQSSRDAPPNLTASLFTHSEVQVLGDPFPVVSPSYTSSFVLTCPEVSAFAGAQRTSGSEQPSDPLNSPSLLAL
S100A4 inh HTS: inhibitors of S100A4-myosin IIA peptide binding, primary screen, biochemical, fluorescence polarization, TAMRA-MyoIIA peptide; Protein S100-A4 (Homo sapiens), P26447; inhibition, % at 10.7 µM; hit rate 0.14% among 360,000;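 active means mean inhibition of at least 70% across replicates, with every replicate also reaching that level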
Target sequence (P26447 whole entry, looked up): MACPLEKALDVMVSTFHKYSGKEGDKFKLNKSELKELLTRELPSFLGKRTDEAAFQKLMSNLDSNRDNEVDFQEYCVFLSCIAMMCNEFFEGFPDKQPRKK
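Test system: S100A4 monomer protein; Medium: HEPES pH 7.2 with CaCl2, KCl, NaCl, DTT, Triton; Probe or stimulus: TAMRA-labelled myosin IIA heavy-chain peptide probe, 5 nM; Doses: one dose per compound; Times: polarization read 5 min after assay mix addition, stable 5–60 min; Benchmarks: neutral control DMSO, positive control TFP.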
FGF22 binding-2: binders of human FGF22 protein, dose response, FGF22 synaptogenesis inhibitor project, biophysical, thermal shift, cherry-pick retest; shares compounds with FGF22 binding-1; recombinant FGF22 thermal shift, SYPRO orange fluorescence; thermal shift activity, °C (ΔTm) at 38 µM; hit rate 2% among 1,000; AID 720646, 2013;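 active means fitted rise in melting shift crosses a set limit at or below the top valid dose tested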
FGF22 TSA DP: binders of human FGF22 protein, dose response, FGF22 synaptogenesis inhibitor project, biophysical, thermal shift, dry powder; AID 743017, 2013; Thermal shift assay, SYPRO orange, melting temperature shift; shares compounds with FGF22 binding-1; Tm shift (activity), % at 38 µM; 50 tested, under 10 active;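 active means compounds whose fitted dose curve of melting temperature shift rises past a set threshold within the tested doses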
SYPRO no-protein: compound-only thermal shift signal without protein, dose response, artefact control for FGF22 binder project, biochemical, cherry-picked samples, RT-PCR instrument. shares compounds with FGF22 binding-1. compound-only SYPRO orange thermal shift counter-screen, no protein. AC50, µM (doses to about 38 µM). hit rate 2% among 1,000. AID 743019, 2013;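 active means rising signal whose fitted curve reaches the 0.54 level within the top valid dose, showing a melting point, actives reach about 13 µM in these data; inactive means the rest, including activity in the opposite direction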; further: value is where the raw curve crosses a fixed level and not half-maximal
Active calls of the source: *; i = inactive; . = no result shown; [ ] = another dose, or the depositor's remark. Sampled rows, rich in hits. Any-hit rate of the full collection: about 2.2%.

SMILES	CFTR F508del cor	FGF22 binding-1	dFosB act	S100A4 inh HTS	FGF22 binding-2	SYPRO no-protein	others
O=C(CN(C(=O)c1csnn1)c1ccccc1F)NCc1ccc2c(c1)OCO2	-1	0	1	-6	.	.
COc1ccc(CN(C)C[C@H]2Oc3ccc(NC(=O)Cc4ccccc4)cc3C(=O)N([C@@H](C)CO)C[C@H]2C)cc1	3	8.9*	.	6	0.064	i
Cc1cc(C)c(NC(=O)Cn2nnc(C(=O)NCc3cccs3)c2N)c(C)c1	.	.	12	.	.	.
Cc1cccc2c(N)c3c(nc12)CCCC3 (tested in a mixture with another compound)	-3	0	-5	4	.	.
COc1ccc2c3c(n(C)c2c1)[C@H](CO)N(C(=O)CC1CC1)CC31CCN(C(=O)C2CC2)CC1	-3	0	.	-5	.	.
COc1ccc2nc(NC(=O)CCc3cc(OC)c(OC)c(OC)c3)sc2c1	0	1.9*	-3	-5	-0.32	i
CCCNC(=O)N1CC2(CCN(Cc3ccccn3)CC2)c2c(n(C)c3cc(OC)ccc23)[C@H]1CO	-1	0	.	6	.	.
COc1ccc(Nc2nc3ccc(OC)cc3s2)cc1	-1	1.5*	-4	-2	0.047	i	FGF22 TSA DP=0
CO[C@@H]1CN(C)C(=O)c2cc(NC(=O)NC(C)C)ccc2OC[C@@H](C)N(CCC(F)(F)F)C[C@@H]1C	1	.	.	.	.	.
CCCC(=O)Nc1ccc(C(=O)Nc2ccc([N+](=O)[O-])cc2OC)cc1	-3	1.4*	-5	-4	-0.17	i
COc1ccc(-c2nc(-c3ccc(NC(=O)c4ccncc4)cc3)no2)cc1OC	.	.	-13	.	.	.
CCCC#Cc1ccc2c(c1)O[C@H](CN(C)C(C)=O)[C@@H](C)CN([C@@H](C)CO)S2(=O)=O	3	1.5*	.	0	0.03	i
COc1ccc(S(=O)(=O)N(C)C[C@H]2OCCCC[C@H](C)Oc3ccc(NC(=O)Nc4cccc5ccccc45)cc3C(=O)N([C@@H](C)CO)C[C@H]2C)cc1	0	1	.	2	.	.
C[C@@H]1CN([C@@H](C)CO)S(=O)(=O)c2ccc(-c3cccc(C#N)c3)cc2O[C@H]1CN(C)Cc1ccccn1	-2	0	.	-1	.	.
C[C@@H]1CCCCO[C@@H](CN(C)CC2CCCCC2)[C@@H](C)CN([C@@H](C)CO)C(=O)c2cc(N(C)C)ccc2O1	1	-1	.	1	.	.
N/C(=N\OCC(=O)Nc1ccc(F)c(Cl)c1)c1ccccc1	0	1.6*	-5	-3	0.33	i
Cc1ccc(/C=C/C(=O)Nc2ccc(S(N)(=O)=O)cc2)o1	3	0	-6	3	.	.
CSc1nc2nc(Cl)c(Cl)nc2[nH]1	-2	1.4*	.	3	0.039	i
O=C(O)C1CSC2(CCN(Cc3ccccc3)CC2)N1 (configuration not stated)	-3	39*	2	4	0.15	i
Brc1ccccc1/C=N/Nc1ccccn1	2	2.2*	-5	-1	0.2	i
CC(=O)c1cc(-c2ccccc2)n(CC(=O)NC2CCCC2)c1C	.	.	-6	.	.	.
Cc1ccc(S(=O)(=O)N2C[C@H](O)COC[C@H]3O[C@H](CC(=O)NCc4ccc(Cl)c(Cl)c4)CC[C@@H]32)cc1	1	1.4*	.	1	0.016[42 µM]	i	FGF22 TSA DP=0
CN(C)/C=C/C(=O)c1cnc(-c2ccc(Cl)cc2)s1	1	0	0	2	.	.
COc1ccccc1C(=O)Nc1ccc2c(c1)C(=O)N(C)C[C@H](OC)[C@H](C)CN(C)[C@H](C)CO2	-1	0	.	-24	.	.
Cc1cccc(NC(=O)COc2coc(CN3CCc4ccccc4C3)cc2=O)c1	-1	7.0*	-11	14	-0.023	i
SMILES	CFTR F508del cor	FGF22 binding-1	dFosB act	S100A4 inh HTS	FGF22 binding-2	SYPRO no-protein	others
Cc1noc(C)c1NC(=O)Nc1ccc2c(c1)C(=O)N([C@H](C)CO)C[C@H](C)[C@@H](CN(C)S(=O)(=O)c1ccccc1)OCCCC[C@@H](C)O2	0	.	.	2	.	.
CCCOC(=O)c1ccc(Oc2cn[nH]c2-c2ccc(O)cc2O)cc1	4	1.5*	-1	3	0.4	i
COc1cc2c(cc1OC)CN(CC(=O)Nc1ccc(F)cc1F)CC2	-1	0	-8	-5	.	.
Cc1nc2ccc(NC(=O)c3cc([N+](=O)[O-])cc([N+](=O)[O-])c3Cl)cc2s1	.	2.1*	-2	-2	0.23	i
CC(C)CC#Cc1cnc2c(c1)C(=O)N([C@@H](C)CO)C[C@@H](C)[C@H](CN(C)Cc1ccccc1C(=O)O)O2	5	0	.	1	.	.
CCCNC(=O)[C@H]1[C@H](CO)[C@H]2Cn3c(ccc(/C=C/c4ccccc4)c3=O)[C@@H]1N2C(=O)C1CCC1	2	0	.	-8	.	.
COc1ccc(NC(=O)N(C)C[C@H]2Oc3c(NS(=O)(=O)c4c(C)noc4C)cccc3C(=O)N([C@@H](C)CO)C[C@H]2C)cc1	-1	0	.	-81	.	.
O=[N+]([O-])c1ccc(Nc2ccccc2)nc1	.	1.4*	1	7	-0.016	i
CC(C)NC(=O)Nc1cccc2c1O[C@H](CN(C)C)[C@H](C)CN([C@@H](C)CO)C2=O	2	0	.	5	.	.
O=[N+]([O-])c1ccc2nc(NS(=O)(=O)c3ccccc3[N+](=O)[O-])sc2c1	-2	2.4*	2	-1	-0.44	i
C[C@@H]1CN([C@@H](C)CO)C(=O)c2cccc(NC(=O)CCCCCC(=O)Nc3ccccc3N)c2O[C@@H]1CN(C)S(=O)(=O)c1cccs1	2	0	.	7	.	.
COc1ccc(NC(=O)Nc2ccc3c(c2)C(=O)N([C@H](C)CO)C[C@H](C)[C@H](CN(C)Cc2ccc(Cl)c(Cl)c2)O3)cc1	1	0	.	-57	.	.
COc1ccc(C(=O)N[C@H](C(=O)Nc2ccc(S(=O)(=O)N3CCOCC3)cc2)C(C)C)cc1	2	0	-10	4	.	.
COc1cc2cc(NC(C)=O)cc(NCc3ccccc3)c2cc1OC	-3	1.5*	-6	-2	0.43	i
O=C(Nc1ccc2oc(-c3ccncc3)nc2c1)c1ccc2c(c1)OCO2	-1	0	-7	4	.	.
